Measurements from ChEMBL document CHEMBL5058577, “EUbOPEN Chemogenomics Library 2 (Multiplex)” (2022).

System: U2OS
Test: Multiplex assay against U2OS
Type: toxicity, cell-based
Details: human
Method in brief: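 Tubulin, mitochondrial-mass and membrane-permeability phenotypes are per cents of healthy-nucleus cells. Cells were gated by CellPathfinder machine learning into Hoechst high-intensity objects or normal cells, normal cells into healthy, pyknosed or fragmented nuclei, and pyknosed cells into mitotic or apoptotic. Before that, live cells stained at seeding with Hoechst33342, BioTracker Green Microtubule Cytoskeleton Dye, MitoTracker Red and Annexin V Alexa Fluor 680 were imaged on a CQ1 microscope at 37°C and 5% CO2 after compound addition.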

[1] = 12 h, 1 µM, compound concentration 1 uM, replicate 1
[2] = 12 h, 1 µM, compound concentration 1 uM, replicate 2
[3] = 12 h, 10 µM, compound concentration 10 uM, replicate 1
[4] = 12 h, 10 µM, compound concentration 10 uM, replicate 2
[5] = 24 h, 1 µM, compound concentration 1 uM, replicate 1
[6] = 24 h, 1 µM, compound concentration 1 uM, replicate 2
[7] = 24 h, 10 µM, compound concentration 10 uM, replicate 1
[8] = 24 h, 10 µM, compound concentration 10 uM, replicate 2
[9] = 48 h, 1 µM, compound concentration 1 uM, replicate 1
[10] = 48 h, 1 µM, compound concentration 1 uM, replicate 2
[11] = 48 h, 10 µM, compound concentration 10 uM, replicate 1
[12] = 48 h, 10 µM, compound concentration 10 uM, replicate 2

## C[C@H](NC(=O)c1c(C(F)F)nn(C)c1Oc1cccc(C(F)(F)F)c1)c1ccc(C(=O)O)cc1 [PALUPIPRANT]
[1]
  Population Apoptotic (%): 60%
  Population Fragmented Nuclei (%): 27%
  Population Healthy Nuclei (%): 63%
  Population Hoechst High Intensity Objects (%): 3%
  Population Membrane Permeable-Phenotype (%): 4%
  Population Mitochondria Different-Phenotype (%): 1%
  Population Mitotic Cells (%): 39%
  Population Normal (%): 96%
  Population Pyknosed Nuclei (%): 8%
  Population Tubulin-Different-Phenotype (%): 1%
  Total Cell Count: 266
[2]
  Population Apoptotic (%): 91%
  Population Fragmented Nuclei (%): 12%
  Population Healthy Nuclei (%): 78%
  Population Hoechst High Intensity Objects (%): 0%
  Population Mitochondria Different-Phenotype (%): 0%
  Population Mitotic Cells (%): 8%
  Population Normal (%): 99%
  Population Pyknosed Nuclei (%): 9%
  Population Tubulin-Different-Phenotype (%): 2%
  Total Cell Count: 132
[3]
  Population Apoptotic (%): 83%
  Population Fragmented Nuclei (%): 28%
  Population Healthy Nuclei (%): 62%
  Population Hoechst High Intensity Objects (%): 3%
  Population Membrane Permeable-Phenotype (%): 7%
  Population Mitochondria Different-Phenotype (%): 4%
  Population Mitotic Cells (%): 16%
  Population Normal (%): 96%
  Population Pyknosed Nuclei (%): 8%
  Population Tubulin-Different-Phenotype (%): 5%
  Total Cell Count: 293
[4]
  Population Apoptotic (%): 100%
  Population Fragmented Nuclei (%): 13%
  Population Healthy Nuclei (%): 77%
  Population Membrane Permeable-Phenotype (%): 5%
  Population Mitochondria Different-Phenotype (%): 2%
  Population Mitotic Cells (%): 0%
  Population Tubulin-Different-Phenotype (%): 2%
  Total Cell Count: 117
[5]
  Population Apoptotic (%): 87%
  Population Fragmented Nuclei (%): 20%
  Population Healthy Nuclei (%): 72%
  Population Hoechst High Intensity Objects (%): 2%
  Population Membrane Permeable-Phenotype (%): 4%
  Population Mitochondria Different-Phenotype (%): 1%
  Population Mitotic Cells (%): 12%
  Population Normal (%): 97%
  Population Pyknosed Nuclei (%): 7%
  Population Tubulin-Different-Phenotype (%): 3%
  Total Cell Count: 316
[6]
  Population Apoptotic (%): 94%
  Population Fragmented Nuclei (%): 14%
  Population Healthy Nuclei (%): 73%
  Population Hoechst High Intensity Objects (%): 1%
  Population Membrane Permeable-Phenotype (%): 5%
  Population Mitochondria Different-Phenotype (%): 0%
  Population Mitotic Cells (%): 5%
  Population Normal (%): 98%
  Population Pyknosed Nuclei (%): 11%
  Population Tubulin-Different-Phenotype (%): 5%
  Total Cell Count: 147
[7]
  Population Apoptotic (%): 91%
  Population Fragmented Nuclei (%): 18%
  Population Healthy Nuclei (%): 74%
  Population Hoechst High Intensity Objects (%): 2%
  Population Membrane Permeable-Phenotype (%): 5%
  Population Mitochondria Different-Phenotype (%): 3%
  Population Mitotic Cells (%): 8%
  Population Normal (%): 97%
  Population Pyknosed Nuclei (%): 7%
  Population Tubulin-Different-Phenotype (%): 1%
  Total Cell Count: 339
[8]
  Population Fragmented Nuclei (%): 13%
  Population Healthy Nuclei (%): 77%
  Population Mitochondria Different-Phenotype (%): 1%
  Population Pyknosed Nuclei (%): 8%
  Population Tubulin-Different-Phenotype (%): 0%
  Total Cell Count: 139
[9]
  Population Apoptotic (%): 82%
  Population Fragmented Nuclei (%): 15%
  Population Healthy Nuclei (%): 73%
  Population Hoechst High Intensity Objects (%): 2%
  Population Membrane Permeable-Phenotype (%): 3%
  Population Mitochondria Different-Phenotype (%): 1%
  Population Mitotic Cells (%): 17%
  Population Normal (%): 97%
  Population Pyknosed Nuclei (%): 11%
  Population Tubulin-Different-Phenotype (%): 1%
  Total Cell Count: 426
[10]
  Population Apoptotic (%): 92%
  Population Healthy Nuclei (%): 70%
  Population Hoechst High Intensity Objects (%): 0%
  Population Mitochondria Different-Phenotype (%): 0%
  Population Mitotic Cells (%): 7%
  Population Normal (%): 99%
  Population Pyknosed Nuclei (%): 13%
  Population Tubulin-Different-Phenotype (%): 2%
  Total Cell Count: 207
[11]
  Population Apoptotic (%): 91%
  Population Fragmented Nuclei (%): 18%
  Population Healthy Nuclei (%): 73%
  Population Hoechst High Intensity Objects (%): 2%
  Population Membrane Permeable-Phenotype (%): 5%
  Population Mitochondria Different-Phenotype (%): 3%
  Population Mitotic Cells (%): 8%
  Population Normal (%): 97%
  Population Pyknosed Nuclei (%): 7%
  Population Tubulin-Different-Phenotype (%): 3%
  Total Cell Count: 463
[12]
  Population Apoptotic (%): 85%
  Population Fragmented Nuclei (%): 14%
  Population Healthy Nuclei (%): 79%
  Population Hoechst High Intensity Objects (%): 1%
  Population Membrane Permeable-Phenotype (%): 1%
  Population Mitochondria Different-Phenotype (%): 1%
  Population Mitotic Cells (%): 14%
  Population Normal (%): 98%
  Population Pyknosed Nuclei (%): 6%
  Population Tubulin-Different-Phenotype (%): 0%
  Total Cell Count: 223
